ChEMBL document CHEMBL4052637, “Discovery and Characterization of R/S-N-3-Cyanophenyl-N'-(6-tert-butoxycarbonylamino-3,4-dihydro-2,2-dimethyl-2H-1-benzopyran-4-yl)urea, a New Histone Deacetylase Class III Inhibitor Exerting Antiproliferative Activity against Cancer Cell Lines” (J Med Chem, 2017)
The source made the active and inactive calls. The rule behind the calls is not given here.

Key:
[1] = target: Histone deacetylase 8 (Homo sapiens) (UniProt Q9BY41); assay: Inhibition of recombinant human HDAC8 expressed in Escherichia coli at 0.1 to 100 uM using Fluor-de-Lys-HDAC8 as substrate after 15 mins by fluorescence assay
[2] = target: T1, NAD-dependent protein deacetylase sirtuin-1 (Homo sapiens) (UniProt Q96EB6); assay: Inhibition of SIRT1 in human Hs683 cells assessed as increase of histone H4 acetylation at 10 to 25 after 8 to 24 hrs by Western blotting method; type: cell-based
T1 sequence (whole entry): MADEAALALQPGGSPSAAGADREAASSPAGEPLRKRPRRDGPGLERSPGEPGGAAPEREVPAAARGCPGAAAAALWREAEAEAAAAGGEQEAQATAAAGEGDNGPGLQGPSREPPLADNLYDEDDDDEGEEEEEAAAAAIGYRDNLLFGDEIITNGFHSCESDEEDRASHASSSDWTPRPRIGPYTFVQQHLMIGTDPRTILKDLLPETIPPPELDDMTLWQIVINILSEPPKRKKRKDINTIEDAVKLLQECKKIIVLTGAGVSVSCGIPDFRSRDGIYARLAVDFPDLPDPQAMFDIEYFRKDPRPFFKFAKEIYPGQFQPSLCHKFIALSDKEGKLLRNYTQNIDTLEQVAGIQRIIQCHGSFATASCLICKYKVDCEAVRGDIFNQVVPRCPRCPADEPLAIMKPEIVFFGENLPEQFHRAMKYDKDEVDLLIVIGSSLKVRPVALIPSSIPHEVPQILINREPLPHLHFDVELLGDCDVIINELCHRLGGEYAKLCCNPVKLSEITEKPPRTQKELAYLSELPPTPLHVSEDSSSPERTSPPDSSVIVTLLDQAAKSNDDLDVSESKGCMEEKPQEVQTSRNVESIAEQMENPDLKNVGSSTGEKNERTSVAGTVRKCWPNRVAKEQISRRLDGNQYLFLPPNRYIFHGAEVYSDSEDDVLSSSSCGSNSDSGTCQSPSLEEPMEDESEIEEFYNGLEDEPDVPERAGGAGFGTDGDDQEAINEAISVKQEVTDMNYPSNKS

IGROV-1 = assay: Growth inhibition of human IGROV1 cells after 48 hrs by SRB assay; type: functional; conditions: IGROV-1, 48 h
[3] = target: NAD-dependent protein deacetylase sirtuin-3, mitochondrial (Homo sapiens, UniProt Q9NTG7); assay: Inhibition of N-terminal His-tagged recombinant human SIRT-3 expressed in Escherichia coli using Fluor-de-Lys-SIRT1 as substrate after 15 mins by fluorescence assay
MDA-MB-231 = assay: Growth inhibition of human MDA-MB-231 cells after 48 hrs by SRB assay; type: functional; conditions: MDA-MB-231, 48 h
U-373MG ATCC = assay: Cell cycle arrest in human U373 cells assessed as accumulation at sub-G1 phase at IC50 for MTT assay after 24 to 48 hrs by propidium iodide staining-based flow cytometry; type: functional
How it was run: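 Cells were exposed to compound at the IC50 for each line from the 72 h MTT assay, or to a reference HDAC inhibitor at 2 μM. Cell cycle distribution was analyzed after 24 and 48 h. Results are mean ± SD of three independent experiments, with p values against control cells.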

[4] = target: T1, NAD-dependent protein deacetylase sirtuin-1 (Homo sapiens); assay: Inhibition of SIRT1 in human Hs683 cells assessed as increase of histone H4 acetylation at 10 uM after 8 hrs by Western blotting method relative to control; type: cell-based
NCI-H460 = assay: Growth inhibition of human NCI-H460 cells after 48 hrs by SRB assay; type: functional; conditions: NCI-H460, 48 h
[5] = target: T2, NAD-dependent protein deacetylase sirtuin-2 (Homo sapiens) (UniProt Q8IXJ6); assay: Inhibition of SIRT2 in human U373 cells assessed as increase of alpha-tubulin acetylation at 2.5 uM after 8 hrs by Western blotting method relative to control; type: cell-based
T2 sequence (whole entry): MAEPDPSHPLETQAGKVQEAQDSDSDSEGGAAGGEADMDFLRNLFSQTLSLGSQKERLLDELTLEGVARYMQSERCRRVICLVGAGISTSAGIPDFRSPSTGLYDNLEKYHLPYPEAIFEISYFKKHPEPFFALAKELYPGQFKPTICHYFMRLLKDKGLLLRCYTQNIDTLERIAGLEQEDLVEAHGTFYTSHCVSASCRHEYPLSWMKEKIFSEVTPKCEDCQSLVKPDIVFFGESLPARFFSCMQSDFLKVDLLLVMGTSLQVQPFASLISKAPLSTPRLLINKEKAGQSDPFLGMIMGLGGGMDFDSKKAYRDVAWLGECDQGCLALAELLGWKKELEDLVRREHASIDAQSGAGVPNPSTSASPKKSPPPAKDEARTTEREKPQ

OVCAR-3 = assay: Growth inhibition of human OVCAR3 cells after 48 hrs by SRB assay; type: functional; conditions: OVCAR-3, 48 h
[6] = target: T1, NAD-dependent protein deacetylase sirtuin-1 (Homo sapiens); assay: Inhibition of SIRT1 in human U373 cells assessed as increase of histone H4 acetylation after 8 hrs by Western blotting method; type: cell-based
MDA-MB-468 = assay: Growth inhibition of human MDA-MB-468 cells after 48 hrs by SRB assay; type: functional; conditions: MDA-MB-468, 48 h
Hs 683 = assay: Induction of apoptosis in human Hs683 cells at 10 uM after 72 hrs by TUNEL method relative to control; type: functional
[7] = target: T3, NAD-dependent protein deacetylase sirtuin-1 (Homo sapiens, UniProt Q96EB6); assay: Inhibition of N-terminal His-tagged recombinant human SIRT-1 expressed in Escherichia coli using Fluor-de-Lys-SIRT1 as substrate after 15 mins by fluorescence assay
T3 sequence (Q96EB6 whole entry): T1 sequence (whole entry)

[8] = Potency index, ratio of EX-527 IC50 to test compound IC50 for human U373 cells; type: functional, U-373MG ATCC
RPMI-8226 = assay: Growth inhibition of human RPMI8226 cells after 48 hrs by SRB assay; type: functional; conditions: RPMI-8226, 48 h
LOX IMVI = assay: Growth inhibition of human LOXIMVI cells after 48 hrs by SRB assay; type: functional
SW1573/2R120 = assay: Antiproliferative activity against human SW1573/2R120 cells overexpressing ABCC1/LRP after 72 hrs by MTT assay; type: functional, cell-based
How it was run: (§1)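 MTT assay: cells in RPMI 1640 with 10% heat-inactivated FCS at 37 °C and 5% CO2 were seeded 24 h before treatment. They were exposed 72 h to compound at 0.01–100 μM, with DMSO as solvent.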

SK-OV-3 = assay: Growth inhibition of human SKOV3 cells after 48 hrs by SRB assay; type: functional; conditions: SK-OV-3, 48 h
U-251 = assay: Growth inhibition of human U251 cells after 48 hrs by SRB assay; type: functional; conditions: U-251, 48 h
[9] = target: T2, NAD-dependent protein deacetylase sirtuin-2 (Homo sapiens); assay: Inhibition of SIRT2 in human Hs683 cells assessed as increase of alpha-tubulin acetylation after 8 hrs by Western blotting method; type: cell-based
KB-HU = assay: Antiproliferative activity against human KB-HU cells overexpressing ribonucleotide reductase subunit 2 after 72 hrs by MTT assay; type: functional, cell-based; how it was run: as §1
[10] = target: T1, NAD-dependent protein deacetylase sirtuin-1 (Homo sapiens); assay: Inhibition of SIRT1 in human U373 cells assessed as increase of histone H4 acetylation at 10 to 25 after 8 to 24 hrs by Western blotting method; type: cell-based

Sequence of Histone deacetylase 8 (Homo sapiens) (Q9BY41 whole entry): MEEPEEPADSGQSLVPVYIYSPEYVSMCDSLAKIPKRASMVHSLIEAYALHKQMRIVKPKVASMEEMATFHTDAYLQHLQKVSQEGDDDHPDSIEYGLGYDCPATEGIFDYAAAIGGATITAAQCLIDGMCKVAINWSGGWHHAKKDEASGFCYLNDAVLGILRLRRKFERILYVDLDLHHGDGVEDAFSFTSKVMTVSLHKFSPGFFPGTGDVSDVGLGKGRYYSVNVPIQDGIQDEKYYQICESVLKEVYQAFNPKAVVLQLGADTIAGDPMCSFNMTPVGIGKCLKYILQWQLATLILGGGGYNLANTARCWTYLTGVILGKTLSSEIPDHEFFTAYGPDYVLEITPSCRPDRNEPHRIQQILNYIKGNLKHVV
Sequence of NAD-dependent protein deacetylase sirtuin-3, mitochondrial (Q9NTG7 whole entry): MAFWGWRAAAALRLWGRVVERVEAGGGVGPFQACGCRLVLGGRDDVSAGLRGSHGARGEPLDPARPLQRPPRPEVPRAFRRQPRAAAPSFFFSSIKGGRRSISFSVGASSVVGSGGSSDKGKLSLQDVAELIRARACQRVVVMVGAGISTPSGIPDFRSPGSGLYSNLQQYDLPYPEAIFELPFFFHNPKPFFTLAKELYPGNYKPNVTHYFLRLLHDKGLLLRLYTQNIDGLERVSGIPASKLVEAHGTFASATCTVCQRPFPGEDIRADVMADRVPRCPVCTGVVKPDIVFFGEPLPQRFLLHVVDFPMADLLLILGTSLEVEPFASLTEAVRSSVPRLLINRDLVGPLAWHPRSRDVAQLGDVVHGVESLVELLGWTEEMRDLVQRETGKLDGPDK

## CC(C)(C)OC(=O)Nc1ccc2c(c1)C(NC(=O)Nc1cccc(C#N)c1)CC(C)(C)O2 (stereo not drawn)
[1]
  inhibition: inactive
[2]
  inhibition: Active
IGROV-1
  GI50: 6.31 µM
[3]
  IC50: > 200 µM
MDA-MB-231
  GI50: 4.27 µM
U-373MG ATCC
  Activity: inactive
[4]
  fold change (FC): 12
NCI-H460
  GI50: 3.02 µM
[5]
  fold change (FC): 1.4
OVCAR-3
  GI50: 2.29 µM
[6]
  inhibition: Dose-dependent effect
MDA-MB-468
  GI50: 0.269 µM
Hs 683
  Activity: 25%
[7]
  IC50: 6.2 µM
[8]
  Ratio IC50: 20
RPMI-8226
  GI50: 1.62 µM
LOX IMVI
  GI50: 1.62 µM
SW1573/2R120
  Activity: Active
SK-OV-3
  GI50: 9.12 µM
U-251
  GI50: 1.48 µM
[9]
  inhibition: Dose-dependent effect
KB-HU
  Activity: Active
[10]
  inhibition: Active
